Source: ChEMBL document CHEMBL4130564, “Indolylalkyltriphenylphosphonium Analogues Are Membrane-Depolarizing Mycobactericidal Agents” (ACS Med Chem Lett, 2017)
Activity calls are given as the source filed them. The rule behind the calls is not given here.

Test system: Mycobacterium tuberculosis
Experiment: Induction of membrane disruption in Mycobacterium bovis BCG ATCC 35734 harboring piniBAC-RFP assessed as increase in iniBAC cluster transactivation up to 100 uM after 24 hrs by RFP-based fluorescence assay
Type: functional, organism-based
Settings: BCG str. ATCC 35743
Procedure, shortened: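 Recombinant M. bovis carrying iniBAC promoter-driven RFP treated 24 h with 0.4–100 μM; promoter induction read as RFP fluorescence; isoniazid as positive control.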

SMILES: NNC(=O)c1ccncc1
- Activity: Active

SMILES: COc1cccc2ccn(CCCCC[P+](c3ccccc3)(c3ccccc3)c3ccccc3)c12.[I-]
- Activity: inactive
